# Legend:
# [1] = system: Candida albicans; assay: Evaluated in vitro for the minimum inhibitory concentration against Candida albicans 124; format: functional
# Procedure, shortened: (§1)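 Yeast tube dilution in malt extract broth (pH 4.8), with compounds in DMSO serially diluted in the medium. Inoculum was blastospores from about 30-h shaken cultures in yeast nitrogen base at 37 °C. Growth was read after 48 h at 30 °C. MIC was the lowest concentration without macroscopically visible growth.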
# [2] = system: Candida parapsilosis; assay: In vitro minimum inhibitory concentration which is the lowest concentration at which no signs of fungal growth were detected against Candida parapsilosis 39.; format: functional; settings: Lodderomyces parapsilosis; procedure, shortened: as §1
# [3] = system: Microsporum canis; assay: Evaluated in vitro for the minimum inhibitory concentration against Microsporum canis.; format: functional
# Procedure, shortened: (§2)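 Dermatophytes were tested in glass tubes of Sabouraud's dextrose broth (pH 6.5) against DMSO-dissolved compounds serially diluted in the medium. Inoculum was taken by spatula from 21-day Kimming agar cultures grown at 30 °C. Incubation was 7 days at 30 °C. MIC was the lowest concentration showing no macroscopic fungal growth.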
# [4] = system: Trichophyton benhamiae; assay: Evaluated in vitro for the minimum inhibitory concentration against Trichophyton mentagrophytes; format: functional, Arthroderma benhamiae; procedure, shortened: as §2
# [5] = system: Sporothrix schenckii; assay: Evaluated in vitro for the minimum inhibitory concentration against Sporothrix schenckii.
# [6] = system: Aspergillus fumigatus; assay: Evaluated in vitro for the minimum inhibitory concentration against Aspergillus fumigatus.
# [7] = system: Candida parapsilosis; assay: Evaluated in vitro for the minimum inhibitory concentration against Candida parapsilosis 39.; format: functional; settings: Lodderomyces parapsilosis; procedure, shortened: as §1
# [8] = system: Aspergillus fumigatus; assay: In vitro minimum inhibitory concentration at which no signs of fungal growth were detected against laboratory adapted strains of Aspergillus fumigatus.; format: functional
# Procedure, shortened: (§3)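 Inoculum of filamentous fungi harvested from 21-day-old Kimming agar cultures grown at 30 °C. Broth dilution in glass tubes with Sabouraud's dextrose broth (pH 6.5); compounds dissolved in DMSO and serially diluted in medium. Incubation at 30 °C, read after 72 h. MIC taken as the lowest concentration with no macroscopically visible growth.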
# [9] = system: Aspergillus niger; assay: In vitro minimum inhibitory concentration at which no signs of fungal growth were detected against laboratory adapted strains of Aspergillus niger.; format: functional; procedure, shortened: as §3
# [10] = system: Candida albicans; assay: In vitro minimum inhibitory concentration at which no signs of fungal growth were detected against clinically isolated strains of Candida albicans.; format: functional; procedure, shortened: as §1
# [11] = system: Candida albicans; assay: In vitro minimum inhibitory concentration at which no signs of fungal growth were detected against laboratory adapted strains of Candida albicans.; format: functional
# Procedure, shortened: (§4)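 Yeast blastospores taken from shaken cultures about 30 h old, grown at 37 °C in yeast nitrogen base. Tube dilution used malt extract broth (pH 4.8); compounds were dissolved in DMSO and serially diluted in medium. Incubated at 30 °C and read after 48 h. MIC is the lowest concentration with no macroscopic growth.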
# [12] = system: Candida albicans; assay: In vitro minimum inhibitory concentration which is the lowest concentration at which no signs of fungal growth were detected against Candida albicans 124; format: functional; procedure, shortened: as §1
# [13] = system: Candida parapsilosis; assay: In vitro minimum inhibitory concentration at which no signs of fungal growth were detected against laboratory adapted strains of Candida parapsilosis.; format: functional; settings: Lodderomyces parapsilosis; procedure, shortened: as §4
# [14] = system: Arthrodermataceae; assay: In vitro minimum inhibitory concentration at which no signs of fungal growth were detected against clinically isolated strains of dermatophytes.; format: functional; procedure, shortened: as §2
# [15] = system: Arthrodermataceae; assay: In vitro minimum inhibitory concentration at which no signs of fungal growth were detected against laboratory adapted strains of dermatophytes.; format: functional
# Procedure, shortened: (§5)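 Sabouraud's dextrose broth (pH 6.5) in glass tubes; compounds dissolved in DMSO and serially diluted with medium. Incubated at 30 °C and read after 7 days. MIC is the lowest concentration with no macroscopically visible fungal growth.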
# [16] = system: Microsporum canis; assay: In vitro minimum inhibitory concentration which is the lowest concentration at which no signs of fungal growth were detected against Microsporum canis.; format: functional; procedure, shortened: as §2
# [17] = system: Scopulariopsis brevicaulis; assay: In vitro minimum inhibitory concentration at which no signs of fungal growth were detected against laboratory adapted strains of Scopulariopsis brevicaulis.; format: functional
# Procedure, shortened: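 Inoculum of this mould harvested from 21-day-old Kimming agar cultures grown at 30 °C. Compounds dissolved in DMSO and serially diluted in broth in glass tubes. Incubated at 30 °C and read after 72 h. MIC is the lowest concentration with no macroscopically detectable growth.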
# [18] = system: Sporothrix schenckii; assay: In vitro minimum inhibitory concentration at which no signs of fungal growth were detected against laboratory adapted strains of Sporothrix schenck ii; format: functional; procedure, shortened: as §5
# [19] = system: Nakaseomyces glabratus; assay: In vitro minimum inhibitory concentration at which no signs of fungal growth were detected against laboratory adapted strains of Torulopsis glabrata; format: functional; procedure, shortened: as §4
# [20] = system: Trichophyton benhamiae; assay: In vitro minimum inhibitory concentration which is the lowest concentration at which no signs of fungal growth were detected against Trichophyton mentagrophytes.; format: functional, Arthroderma benhamiae; procedure, shortened: as §2
# [21] = system: Sporothrix schenckii; assay: In vitro minimum inhibitory concentration which is the lowest concentration at which no signs of fungal growth were detected against Sporothrix schenckii
# [22] = system: Aspergillus fumigatus; assay: In vitro minimum inhibitory concentration which is the lowest concentration at which no signs of fungal growth were detected against Aspergillus fumigatus.
# [23] = system: Candida albicans; assay: In vitro minimum inhibitory concentration at which no signs of fungal growth were detected against clinical isolated strains of Candida albicans.; format: functional; procedure, shortened: as §1
# [24] = system: Arthrodermataceae; assay: In vitro minimum inhibitory concentration at which no signs of fungal growth were detected against clinical isolated strains of dermatophytes.; format: functional; procedure, shortened: as §2
# [25] = system: Sporothrix schenckii; assay: In vitro minimum inhibitory concentration at which no signs of fungal growth were detected against laboratory adapted strains of Sporotrix schenck ii.; format: functional; procedure, shortened: as §5
# [26] = system: Nakaseomyces glabratus; assay: In vitro minimum inhibitory concentration at which no signs of fungal growth were detected against laboratory adapted strains of Torulopsis glabrata.; format: functional; procedure, shortened: as §4
# [27] = system: Aspergillus fumigatus; assay: In vitro minimum inhibitory concentration which is the lowest concentration at which no signs of fungal growth were detected against Aspergillus fumigatus
MIC [1],MIC [3],MIC [4],MIC [5],MIC [6],MIC [7],Compound,further results
50 µg/mL,0.1 µg/mL,0.05 µg/mL,25 µg/mL,0.8 µg/mL,6.25 µg/mL,CN(C/C=C/C#CC(C)(C)C)Cc1cccc2scc(Cl)c12.Cl,
> 200 µg/mL,0.1 µg/mL,0.1 µg/mL,> 200 µg/mL,> 200 µg/mL,6.25 µg/mL,CN(C/C=C/C#CC(C)(C)C)Cc1c(Cl)sc2ccccc12,
25 µg/mL,0.05 µg/mL,0.02 µg/mL,> 100 µg/mL,0.8 µg/mL,1.56 µg/mL,CN(C/C=C/C#CC(C)(C)C)Cc1csc2c(Cl)cccc12.Cl,
3.13 µg/mL,0.006 µg/mL,0.006 µg/mL,0.1 µg/mL,0.4 µg/mL,0.4 µg/mL,Cc1csc2c(CN(C)C/C=C/C#CC(C)(C)C)cccc12.Cl,
50 µg/mL,0.01 µg/mL,0.006 µg/mL,0.8 µg/mL,0.4 µg/mL,1.56 µg/mL,CN(C/C=C/C#CC(C)(C)C)Cc1cccc2sccc12.Cl,
0.8 µg/mL,0.0015 µg/mL,0.0008 µg/mL,0.05 µg/mL,0.1 µg/mL,0.1 µg/mL,CN(C/C=C/C#CC(C)(C)C)Cc1cccc2c(F)csc12.Cl,
100 µg/mL,0.02 µg/mL,0.01 µg/mL,3.13 µg/mL,0.8 µg/mL,3.13 µg/mL,CN(C/C=C/C#CC(C)(C)C)Cc1csc2ccccc12.Cl,
12.5 µg/mL,0.006 µg/mL,0.006 µg/mL,3.13 µg/mL,,0.4 µg/mL,CN(C/C=C/C#CC(C)(C)C)Cc1csc2ccc(Cl)cc12,MIC [27]: 0.4 µg/mL
> 200 µg/mL,> 100 µg/mL,> 100 µg/mL,> 100 µg/mL,,> 200 µg/mL,CN(C/C=C/C#CC(C)(C)C)Cc1cc2ccccc2s1,

# Continued, compound first:
Compound,MIC [1],MIC [3],MIC [4],MIC [5],MIC [6],MIC [7],further results
CN(C/C=C/C#CC(C)(C)C)Cc1cccc2cc(F)sc12.Cl,25 µg/mL,0.01 µg/mL,0.006 µg/mL,3.13 µg/mL,0.05 µg/mL,,MIC [2]: 6.25 µg/mL
CN(C/C=C/C#CC(C)(C)C)Cc1ccc(Cl)c2ccsc12.Cl,100 µg/mL,0.4 µg/mL,0.1 µg/mL,> 200 µg/mL,> 200 µg/mL,0.8 µg/mL,
CN(C/C=C/C#CC(C)(C)C)Cc1cccc2cc(Cl)sc12.Cl,> 100 µg/mL,0.01 µg/mL,0.01 µg/mL,> 100 µg/mL,> 100 µg/mL,0.8 µg/mL,
CN(C/C=C/C#CC(C)(C)C)Cc1cccc2ccccc12 [TERBINAFINE],,,,,,,MIC [8]: 1.56 µg/mL; MIC [9]: 0.02 µg/mL; MIC [10]: 100 µg/mL; MIC [11]: 50 µg/mL; MIC [12]: 25 µg/mL; MIC [13]: 0.8 µg/mL; MIC [2]: 0.8 µg/mL; MIC [14]: 0.01 µg/mL; MIC [15]: 0.006 µg/mL; MIC [16]: 0.006 µg/mL; MIC [17]: 0.8 µg/mL; MIC [18]: 0.4 µg/mL; MIC [19]: > 100 µg/mL; MIC [20]: 0.003 µg/mL; MIC [21]: 0.8 µg/mL; MIC [22]: 0.4 µg/mL
CN(C/C=C/C#CC(C)(C)C)Cc1cc(Cl)cc2ccsc12.Cl,> 200 µg/mL,0.1 µg/mL,0.05 µg/mL,> 200 µg/mL,3.13 µg/mL,0.2 µg/mL,
CN(C/C=C/C#CC(C)(C)C)Cc1cccc2c(C=O)csc12,,,,,,,MIC [12]: 6.25 µg/mL; MIC [2]: 0.4 µg/mL; MIC [16]: 0.02 µg/mL; MIC [20]: 0.05 µg/mL; MIC [21]: 1.56 µg/mL; MIC [22]: 0.4 µg/mL
CN(C/C=C/C#CC(C)(C)C)Cc1cccc2c(Cl)csc12.Cl,0.8 µg/mL,0.003 µg/mL,0.0015 µg/mL,0.1 µg/mL,0.2 µg/mL,0.1 µg/mL,MIC [8]: 0.05 µg/mL; MIC [9]: 0.02 µg/mL; MIC [23]: 3.13 µg/mL; MIC [11]: 0.4 µg/mL; MIC [13]: 0.02 µg/mL; MIC [24]: 0.02 µg/mL; MIC [15]: 0.003 µg/mL; MIC [17]: 0.05 µg/mL; MIC [25]: 0.1 µg/mL; MIC [26]: > 100 µg/mL
CSc1csc2c(CN(C)C/C=C/C#CC(C)(C)C)cccc12.Cl,6.25 µg/mL,0.1 µg/mL,0.02 µg/mL,> 200 µg/mL,6.25 µg/mL,0.8 µg/mL,
CN(C/C=C/C#CC(C)(C)C)Cc1cccc2c(C(F)(F)F)csc12.Cl,3.13 µg/mL,0.1 µg/mL,0.05 µg/mL,50 µg/mL,12.5 µg/mL,1.56 µg/mL,
CN(C/C=C/C#CC(C)(C)C)Cc1ccc2sccc2c1,200 µg/mL,1.56 µg/mL,0.4 µg/mL,> 200 µg/mL,1.56 µg/mL,100 µg/mL,
CN(C/C=C/C#CC(C)(C)C)Cc1cccc2c(C#N)csc12.Cl,,,,,,,MIC [12]: 3.13 µg/mL; MIC [2]: 0.2 µg/mL; MIC [16]: 0.01 µg/mL; MIC [20]: 0.02 µg/mL; MIC [21]: 0.4 µg/mL; MIC [22]: 3.13 µg/mL
CN(C/C=C/C#CC(C)(C)C)Cc1cccc2ccsc12.Cl,25 µg/mL,0.01 µg/mL,0.006 µg/mL,0.1 µg/mL,0.2 µg/mL,0.8 µg/mL,
CN(C/C=C/C#CC(C)(C)C)Cc1cccc2c(Br)csc12.Cl,,,,,,,MIC [12]: 0.8 µg/mL; MIC [2]: 0.2 µg/mL; MIC [16]: 0.006 µg/mL; MIC [20]: 0.006 µg/mL; MIC [21]: 0.4 µg/mL; MIC [22]: 0.8 µg/mL
CN(C/C=C/C#CC(C)(C)C)Cc1cccc2sc(Cl)cc12.Cl,25 µg/mL,0.006 µg/mL,0.006 µg/mL,6.25 µg/mL,0.2 µg/mL,0.2 µg/mL,

# Source: ChEMBL document CHEMBL1125755, “Synthesis and structure-activity relationships of benzo[b]thienylallylamine antimycotics” (1991)
